# Source: PubChem BioAssay (several laboratories)
# The full list was thinned out, with hits kept by preference.
# Lmaj promast: inhibitors of Leishmania major promastigote growth | Leishmania major promastigotes, resazurin fluorescence viability | inhibition, % at 10 µM | hit rate 9% among 200,000; in the data active = inhibition above about 50%;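 note: promastigotes grown with compound for 44 hours at 28 °C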
# CHOP inhibitor: inhibitors of CHOP induction in ER stress response; CHO-K1 CHOP-promoter luciferase, tunicamycin-induced, 15-18 h; inhibition, % at 10 µM; hit rate 3.8% among 220,000; AID 2732;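 active = compounds that reduced the stress-induced luciferase reporter signal by more than about 70% of percent inhibition, limit read from the data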
# T cruzi repl: T. cruzi replication inhibition | T. cruzi beta-gal in NIH3T3, luminescence, 90 h | inhibition, % (test concentration not listed) | hit rate 1.4% among 300,000 | AID 1885;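 active = mean inhibition across valid replicates above about 55%, limit read from the data; inconclusive = mean below that limit but half or more replicates reach it; inactive = mean below it, under half of replicates reach it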;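 note: signal also drops with host cell toxicity which is not excluded here; higher percent means less beta-gal luminescence so fewer parasites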
#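 System: Mouse NIH/3T3 fibroblasts infected with β-gal-expressing T. cruzi Tulahuen C4 | Quantity: NIH/3T3 cells, 5,000 per well | Reagent: 5000 reporter trypomastigotes per well | Dosing: Compound pinned at 50 nL/well, DMSO | Schedule: 3 h host attachment, then at least 90 h co-culture | Detection: GalScreen luminescence, 60 min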
# Dynein transport: blocks dynein driven cargo transport along microtubules | 3617.4 mouse cells, GR-EGFP nuclear translocation imaging; test concentration mostly 20 µM; stimulated with dexamethasone, 1 µM; active compounds read low | z-score, hits read low | hit rate 0.47% among 220,000 | AID 1381;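 active = plate z-score of nuclear minus cytoplasmic receptor signal below a set negative limit, without overly bright fluorescence or cell loss, cut at about -3.5 in these data, passing the limit was not always enough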;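 note: z-score of nuclear minus cytoplasmic ring GR-EGFP intensity difference per well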
#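 medium = tetracycline-free induction medium containing charcoal-stripped FBS | also added = 1.0 µM final dexamethasone stimulus | schedule = 48 h induction, 1 h compound, 30 min dex at 37 °C | technique = fixed, Hoechst-stained cells imaged at 10x for EGFP | measure = GR-EGFP nuclear translocation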
# UPR XBP1 act: adaptive UPR (XBP1) activation | CHO-XBP1 luciferase reporter, IRE1-XBP1 UPR activation, luminescence; percent of tunicamycin response, DMSO as zero | activation, % at 20 µM | hit rate 0.33% among 330,000;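 active = versus positive control, 20 µM dose yields 30% or more activation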
#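 Material: IRE1-XBP1 luciferase reporter CHO line / Quantity: one thousand reporter cells per well / Buffer or medium: F12 with 10% serum / Compound: 20 µM single concentration, DMSO 1% / Times: 6 h treatment, 37 °C / Detection: Steady-Glo luciferase glow luminescence, 10 min after reagent addition / Benchmarks: tunicamycin high, DMSO low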
# CHOP UPR activ: apoptotic UPR (CHOP) activation; CHO-CHOP luciferase reporter, luminescence; percent of tunicamycin response over DMSO baseline; activation, % at 10 µM; hit rate 0.34% among 330,000;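 active = at 10 µM dose, activation of 40% or more, normalized to positive control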
#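 System: CHO-CHOP luciferase reporter cell line | Buffer or medium: F12 medium containing 10% fetal bovine serum | Doses: One dose, 10 µM in 0.5% DMSO | Times: 6 h compound exposure at 37 °C after overnight seeding | Signal: Luciferase luminescence | Read-out: % activation vs tunicamycin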
# UPR CHOP confirm: apoptotic UPR (CHOP) activation, confirmed. hit rate 64% among 1,000. shares compounds with CHOP UPR activ. CHO-CHOP cells, CHOP-luciferase reporter luminescence; percent of tunicamycin response, DMSO as zero. activation, % at 10 µM; in the data active = activation above about 33%
# Hits are given with their value; . = inactive; ? = inconclusive; / = no result shown.
SMILES,Lmaj promast,CHOP inhibitor,T cruzi repl,Dynein transport,UPR XBP1 act,CHOP UPR activ,UPR CHOP confirm
COc1ccccc1NC(=O)C1=C(C)NC(SCC(=O)Nc2ccc(C(=O)O)cc2)=C(C#N)C1c1cccs1 (stereo unspecified),/,.,.,.,.,.,/
Cc1ccc(-c2nc(NC(=O)c3nn(C)cc3[N+](=O)[O-])sc2C)cc1C,.,.,64,.,.,65,68
O=[N+]([O-])c1ccc(S(=O)(=O)CC(CN2CCOCC2)N2CCOCC2)cc1 (stereo unspecified),.,.,.,.,.,.,/
C[C@H](CO)N1C[C@H](C)[C@@H](CN(C)Cc2ccc(Oc3ccccc3)cc2)Oc2c(NS(=O)(=O)c3cn(C)cn3)cccc2C1=O,/,/,/,/,.,.,/
O=C(COC(=O)c1ccc(Cl)c([N+](=O)[O-])c1)NC1CCCC1,/,/,.,/,.,.,/
COC(=O)[C@H](Cc1c[nH]c2ccccc12)NC(=O)NCc1ccc(OC)c(OC)c1,/,/,.,/,.,.,/
O=C1C2CC=CCC2C(=O)N1c1ccc(NCCc2ccc(Cl)cc2)c([N+](=O)[O-])c1 (stereo unspecified),.,.,.,.,.,46,.
CN(C(=O)Cn1c(=O)oc2ccccc21)C1CCCCC1,/,/,/,/,.,.,/
CCOc1ccc(Nc2cc(C)nc(-n3nc(C)cc3C)n2)cc1,90,/,.,.,87,105,.
Cc1nc(SCC(=O)O)c(C#N)c2c1CCCC2,/,.,.,.,.,.,/
CC(C)(C)C(=O)Nc1ccccc1N1CCN(C(=O)c2ccc(Cl)cc2)CC1,.,.,.,.,.,.,/
O=C(C[C@H]1C[C@H](C(=O)N2CCCCC2)[C@@]2(CCc3ccccc3)c3[nH]c4ccc(Cl)cc4c3CCN2C1=O)NCCN1CCOCC1,/,/,/,/,.,52,.
CCOc1ccc(NC(=O)COC(=O)c2cc(C)oc2C)cc1,/,/,/,/,.,.,/
CCOC(=O)c1sc(NC(=O)CCN2CCC(C)CC2)c(C(=O)OCC)c1C,.,.,.,.,.,.,/
CCOC(=O)c1sc(N/N=C/c2cc(Br)c(O)c(OC)c2)nc1C,/,/,.,/,.,.,/
COc1ccc(-c2cc(C(F)F)n3ncc(C(=O)n4ccnc4C)c3n2)cc1,.,.,.,.,.,131,135
Oc1c(Cl)cc(CN2CCCCC2)c2cccnc12,/,/,.,/,.,84,74
CC(=O)Nc1ccc(Nc2nc(-c3sc(NC(C)=O)nc3C)cs2)cc1,/,/,.,/,.,.,/
Cc1ccc(C(=O)/C=C/C(=O)c2ccc(C)cc2)cc1,101,106,.,.,.,139,370
O=C1c2cccc3cccc(c23)C(=O)N1OS(=O)(=O)c1ccccc1,.,.,.,.,.,.,/
CCOc1ccccc1C(=O)Nc1cccc2ccccc12,/,/,.,/,.,.,/
CCc1cccc2sc(N3CCN(C(=O)c4ccc([N+](=O)[O-])o4)CC3)nc12,/,/,64,/,.,157,141
CC(C)CNC(=O)c1coc(=O)c(Br)c1,.,/,.,.,.,175,70
COc1ccc(/C=N/Nc2cc(C)nc(-n3nc(C)cc3C)n2)c(OC)c1,99,.,.,.,.,142,88
CCCCC1CCC(C(=O)N(CCCC)c2c(N)n(CCCC)c(=O)[nH]c2=O)CC1 (stereo unspecified),/,/,.,/,.,115,35
SMILES,Lmaj promast,CHOP inhibitor,T cruzi repl,Dynein transport,UPR XBP1 act,CHOP UPR activ,UPR CHOP confirm
O=C1c2ccccc2C(=O)C1c1ccc(Cl)cc1,/,/,.,/,.,.,/
Cn1c(=O)c2c(nc(SCCN3CCOCC3)n2Cc2ccccc2Cl)n(C)c1=O,.,.,.,.,.,.,/
O=C(Oc1oc(-c2ccco2)nc1C=Nc1ccc(Cl)cc1)c1ccco1,.,.,/,.,.,77,76
CC(C)NC(=O)N(Cc1ccccc1)Cc1cccs1,/,.,.,.,.,.,/
CCc1cc(C(=O)c2ccc(C)cc2)c(NC(=O)CCl)s1,88,.,.,.,.,108,114
O=S1(=O)Nc2c(ccc3cccnc23)-c2ccccc21,99,/,72,.,.,346,425
CCCCCCn1c(-c2cccs2)n[nH]c1=S,.,.,.,.,.,.,/
CCN=c1scc(C)n1/N=C/c1ccc(O)c(O)c1O,.,.,.,.,.,79,.
Cc1cccc(C)c1NC(=O)c1nc(S(=O)(=O)Cc2ccccc2)ncc1Cl,/,/,.,/,.,239,271
O=S(=O)(Nc1cccc2ncccc12)c1cccs1,100,/,.,.,.,49,.
CC(C)CCN1CCN(Cc2ccc3nsnc3c2)CC1CCO (stereo unspecified),.,.,.,.,.,.,/
C=CCn1c(O)c(N=NC(=S)Nc2ccccc2C)c2cc(S(=O)(=O)N3CCOCC3)ccc21,.,.,.,.,.,45,.
O=C(c1ccco1)N1CCN(C(c2cccs2)c2nnnn2C2CCCC2)CC1 (stereo unspecified),.,.,.,.,.,.,/
Cc1ccc(C(=O)CSc2nc(N)cc(=O)[nH]2)cc1C,/,/,.,/,.,/,.
O=C(O)CSc1nnc(NC(=O)CN2CCOCC2)s1,/,/,.,/,.,.,/
O=C(CN(c1cccc(C(F)(F)F)c1)S(=O)(=O)c1ccc(Cl)c([N+](=O)[O-])c1)NCc1ccc(F)cc1,.,.,.,.,.,53,50
COc1ccc(CC2=CC(=O)c3ccccc3C2=O)cc1,/,/,.,/,.,187,191
O=[N+]([O-])c1ccccc1CN1CCN(Cc2c[nH]c3ccccc23)CC1,.,.,.,.,.,49,.
COc1ccc2[nH]c(=O)c(CN(CCN3CCCC3)C(=O)Nc3ccccc3Cl)cc2c1,/,.,.,/,.,.,/
COc1ccc(N2C(=O)C(Cl)=C(Oc3cccc(OC)c3)C2=O)cc1,.,106,.,.,.,94,.
Cc1ccc(S(=O)(=O)N(C)c2ccc(OC(=O)c3cccs3)cc2)cc1C,/,/,/,/,.,.,/
CC(C)Oc1ccc(/C(O)=C2/C(=O)C(=O)N(CCN3CCNCC3)C2c2cccc([N+](=O)[O-])c2)cc1 (stereo unspecified),/,/,.,/,.,.,/
O=C(OCC(=O)N1CCN(C(=O)c2ccco2)CC1)c1ccccc1NCCO,/,/,.,/,.,.,/
Cc1ccc(/C=C/C(=O)NC2CCCCCCC2)o1,.,.,.,.,.,125,.
Cc1cc(N/N=C/c2ccc(F)cc2)nc(-n2nc(C)cc2C)n1,/,90,?,.,.,73,.
COc1cccc(CNC(=O)CCNC(=O)C2CCN(S(=O)(=O)c3ccccc3)CC2)c1,/,/,.,/,.,.,/
Cc1ccc(C(=O)Oc2ccc(Cl)c3cccnc23)cc1[N+](=O)[O-],98,.,.,.,.,81,65
Oc1ccc(Cl)cc1-c1cc(-c2ccccc2Cl)[nH]n1,.,.,.,.,.,.,/
O=C(NCCCN=C1NS(=O)(=O)c2ccccc21)c1ccc(Cl)cc1,/,/,.,/,.,.,/
O=C(CSc1ccccn1)Nc1nonc1[N+](=O)[O-],/,/,.,/,.,85,42
